ChEMBL document CHEMBL1139422, “Design, synthesis and biological evaluation of novel compounds with conjugated structure as anti-tumor agents” (Bioorg Med Chem, 2008)
The source made the active and inactive calls. No cut-off for these calls is given here.

What was measured:
HepG2 = assay: Antiproliferative activity against human HepG2 cells after 48 hrs by MTT assay; type: functional, cell-based; details: HepG2, 48 h
How it was run: (§1)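 Cells seeded at 4000/well; compounds (10 mg/mL DMSO stock, diluted in medium) added 24 h after seeding, in duplicate. Incubation 48 h at 37 °C, 5% CO2. MTT (20 µL of 5 mg/mL in PBS) then added for 4 h at 37 °C, and the signal read at 570 nm.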

Histone deacetylase 1 = Histone deacetylase 1 (Homo sapiens, UniProt Q13547); assay: Inhibition of human recombinant HDAC1 using Fluor de Lys as substrate by fluorimetric assay
How it was run: (§2)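 Purified recombinant HDAC1 or HDAC4 was incubated with acetylated-lysine Fluor de Lys substrate, with or without inhibitor. Developer was then added to give the fluorophore, and fluorescence was read. IC50 values are means of at least three experiments. SI is IC50(HDAC1)/IC50(HDAC4).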

Histone deacetylase 4 = Histone deacetylase 4 (Homo sapiens, UniProt P56524); assay: Inhibition of human recombinant HDAC4 using Fluor de Lys as substrate by fluorimetric assay; how it was run: as §2
HCT-116 = assay: Antiproliferative activity against human HCT116 cells after 48 hrs by MTT assay; type: functional, cell-based; details: HCT-116, 48 h; how it was run: as §1
A549 = assay: Antiproliferative activity against human A549 cells after 48 hrs by MTT assay; type: functional, cell-based; details: A549, 48 h; how it was run: as §1
Homo sapiens = species on record: Homo sapiens; assay: Selectivity index, ratio of IC50 for human recombinant HDAC1 to IC50 for human recombinant HDAC4; how it was run: as §2
PC-3 = assay: Antiproliferative activity against human PC3 cells after 48 hrs by MTT assay; type: functional, cell-based; details: PC-3, 48 h; how it was run: as §1
U-937 [1] = assay: Induction of apoptosis in human U937 cells assessed as caspase 3 activation at 5 uM after 24 hrs by FACS analysis; type: functional, cell-based
How it was run: (§3)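 U937 cells were grown in supplemented RPMI at 200,000 cells/mL. Compounds in DMSO were given at 5 µM for 24 h or 30 h, or at 0.5 µM for 28 h. Apoptosis was analysed by FACS. Values are means of independent duplicates.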

U-937 [2] = assay: Cell cycle arrest in human U937 cells assessed as accumulation at S phase at 5 uM after 24 hrs by flow cytometry; type: functional, cell-based
How it was run: (§4)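 U937 cells were grown in RPMI with 10% FCS, penicillin/streptomycin, amphotericin-B, 10 mM Hepes and 2 mM glutamine, and held at 200,000 cells/mL. Cells were treated 24 h with compounds in DMSO. 2.5×10^5 cells were resuspended in hypotonic buffer (0.1% Triton X-100, 0.1% sodium citrate, 50 µg/mL PI, RNase A) for 30 min in the dark, then analysed by flow cytometry. Values are means of independent duplicates.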

U-937 [3] = assay: Induction of monocytic differentiation in human U937 cells assessed as CD14 expression at 5 uM after 30 hrs by FACS analysis; type: functional, cell-based
How it was run: (§5)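 U937 cells were grown in RPMI with 10% FCS, 10 mM Hepes and 2 mM glutamine at 200,000 cells/mL. Compounds in DMSO were given for 30 h (5 µM) or 28 h (0.5 µM). Cells were stained for surface antigen for 30 min at 4 °C in the dark, washed, and resuspended in PBS with propidium iodide. PI-positive cells were excluded from the FACS analysis. Values are means of independent quadruplicates.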

U-937 [4] = assay: Increase in granulocytic differentiation in human U937 cells assessed as CD11c expression at 5 uM after 30 hrs by FACS analysis; type: functional, cell-based; how it was run: as §5
U-937 [5] = assay: Induction of apoptosis in human U937 cells assessed as caspase 3 activation at 5 uM after 30 hrs by FACS analysis; type: functional, cell-based; how it was run: as §3
U-937 [6] = assay: Induction of p21waf1/CIP1 expression in human U937 cells after 24 hrs by Western blot analysis; type: functional, cell-based
How it was run: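 U937 cells were treated for 24 h. Total protein extracts (50 µg) were run on a 15% polyacrylamide gel and blotted for p21 (1:500), with tubulin as the loading control.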

[7] = biological target: T1, Protein deacetylase HDAC6 (Homo sapiens) (UniProt Q9UBN7); assay: Inhibition of HDAC6 in human U937 cells assessed as induction of alpha-tubulin acetylation after 24 hrs by Western blot analysis; type: cell-based; details: U-937
T1 sequence (whole entry): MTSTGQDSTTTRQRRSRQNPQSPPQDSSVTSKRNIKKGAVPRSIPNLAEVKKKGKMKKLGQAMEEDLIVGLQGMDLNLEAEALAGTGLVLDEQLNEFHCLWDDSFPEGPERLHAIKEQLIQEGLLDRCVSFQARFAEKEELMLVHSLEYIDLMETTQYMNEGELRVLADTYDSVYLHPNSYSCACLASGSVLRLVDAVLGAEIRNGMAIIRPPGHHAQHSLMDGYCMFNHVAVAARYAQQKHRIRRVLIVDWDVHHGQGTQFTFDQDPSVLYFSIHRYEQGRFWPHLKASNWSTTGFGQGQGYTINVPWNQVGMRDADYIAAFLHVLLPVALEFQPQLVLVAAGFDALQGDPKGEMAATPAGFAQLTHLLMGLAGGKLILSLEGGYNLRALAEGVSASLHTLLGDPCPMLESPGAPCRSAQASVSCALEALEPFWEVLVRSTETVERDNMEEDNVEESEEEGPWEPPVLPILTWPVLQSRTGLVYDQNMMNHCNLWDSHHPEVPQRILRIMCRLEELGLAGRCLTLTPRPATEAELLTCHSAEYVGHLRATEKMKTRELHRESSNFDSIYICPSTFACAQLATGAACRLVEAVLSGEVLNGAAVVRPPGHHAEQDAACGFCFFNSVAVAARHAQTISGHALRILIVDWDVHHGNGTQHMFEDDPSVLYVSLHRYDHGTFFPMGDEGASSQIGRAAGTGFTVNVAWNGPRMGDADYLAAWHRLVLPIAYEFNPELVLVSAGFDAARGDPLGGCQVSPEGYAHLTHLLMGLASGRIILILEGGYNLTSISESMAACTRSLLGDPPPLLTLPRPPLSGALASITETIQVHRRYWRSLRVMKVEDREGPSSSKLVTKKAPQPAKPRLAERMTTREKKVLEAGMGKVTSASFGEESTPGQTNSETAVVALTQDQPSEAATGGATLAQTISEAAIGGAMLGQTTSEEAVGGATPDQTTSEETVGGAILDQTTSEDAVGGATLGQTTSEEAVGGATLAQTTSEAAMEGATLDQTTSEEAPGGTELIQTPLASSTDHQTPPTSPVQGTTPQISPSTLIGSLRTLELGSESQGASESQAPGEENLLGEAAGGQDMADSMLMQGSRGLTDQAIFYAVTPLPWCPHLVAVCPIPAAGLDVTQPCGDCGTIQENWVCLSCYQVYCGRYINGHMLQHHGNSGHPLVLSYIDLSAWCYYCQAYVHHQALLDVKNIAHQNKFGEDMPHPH
How it was run: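 U937 cells were treated for 24 h. Total protein extract (50 µg) was run on a 10% polyacrylamide gel and blotted for acetylated α-tubulin (1:500), with total ERK as the loading control.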

U-937 [8] = assay: Cell cycle arrest in human U937 cells assessed as accumulation at G1 phase at 5 uM after 24 hrs by flow cytometry; type: functional, cell-based; how it was run: as §4
Histone deacetylase = assay: Inhibition of human recombinant HDAC by fluorimetric assay; type: protein assay
U-937 [9] = assay: Increase in granulocytic differentiation in human U937 cells assessed as CD11c expression at 0.5 uM after 28 hrs by FACS analysis; type: functional, cell-based; how it was run: as §5

Chain of Histone deacetylase 4 (P56524 whole entry): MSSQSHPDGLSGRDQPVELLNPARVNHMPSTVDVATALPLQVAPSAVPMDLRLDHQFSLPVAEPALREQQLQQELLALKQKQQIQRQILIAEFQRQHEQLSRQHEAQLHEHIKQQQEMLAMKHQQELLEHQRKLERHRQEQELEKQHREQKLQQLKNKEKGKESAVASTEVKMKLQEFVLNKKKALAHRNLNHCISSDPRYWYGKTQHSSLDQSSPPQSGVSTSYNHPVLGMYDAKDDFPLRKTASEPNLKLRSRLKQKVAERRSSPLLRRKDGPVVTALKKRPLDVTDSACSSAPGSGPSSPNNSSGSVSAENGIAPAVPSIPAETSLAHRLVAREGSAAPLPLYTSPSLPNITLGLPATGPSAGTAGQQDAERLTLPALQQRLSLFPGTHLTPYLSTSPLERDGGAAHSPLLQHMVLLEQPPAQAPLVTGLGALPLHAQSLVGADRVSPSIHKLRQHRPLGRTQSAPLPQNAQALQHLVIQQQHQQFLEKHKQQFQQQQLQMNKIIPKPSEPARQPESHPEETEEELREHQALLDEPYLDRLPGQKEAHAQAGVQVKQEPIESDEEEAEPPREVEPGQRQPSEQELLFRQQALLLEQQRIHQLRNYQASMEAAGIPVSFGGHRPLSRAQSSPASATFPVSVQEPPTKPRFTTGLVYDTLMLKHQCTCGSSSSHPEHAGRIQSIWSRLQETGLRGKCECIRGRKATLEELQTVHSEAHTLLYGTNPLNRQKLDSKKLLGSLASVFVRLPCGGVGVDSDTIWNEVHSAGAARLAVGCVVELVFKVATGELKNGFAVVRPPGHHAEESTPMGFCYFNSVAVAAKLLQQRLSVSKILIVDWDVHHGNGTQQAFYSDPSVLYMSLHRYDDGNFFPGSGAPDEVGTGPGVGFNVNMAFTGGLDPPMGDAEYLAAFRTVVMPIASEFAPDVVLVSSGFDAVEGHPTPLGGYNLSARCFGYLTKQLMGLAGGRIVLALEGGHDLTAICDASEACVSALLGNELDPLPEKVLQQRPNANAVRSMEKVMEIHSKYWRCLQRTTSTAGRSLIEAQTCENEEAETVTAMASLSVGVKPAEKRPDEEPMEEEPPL
Chain of Histone deacetylase 1 (Q13547 whole entry): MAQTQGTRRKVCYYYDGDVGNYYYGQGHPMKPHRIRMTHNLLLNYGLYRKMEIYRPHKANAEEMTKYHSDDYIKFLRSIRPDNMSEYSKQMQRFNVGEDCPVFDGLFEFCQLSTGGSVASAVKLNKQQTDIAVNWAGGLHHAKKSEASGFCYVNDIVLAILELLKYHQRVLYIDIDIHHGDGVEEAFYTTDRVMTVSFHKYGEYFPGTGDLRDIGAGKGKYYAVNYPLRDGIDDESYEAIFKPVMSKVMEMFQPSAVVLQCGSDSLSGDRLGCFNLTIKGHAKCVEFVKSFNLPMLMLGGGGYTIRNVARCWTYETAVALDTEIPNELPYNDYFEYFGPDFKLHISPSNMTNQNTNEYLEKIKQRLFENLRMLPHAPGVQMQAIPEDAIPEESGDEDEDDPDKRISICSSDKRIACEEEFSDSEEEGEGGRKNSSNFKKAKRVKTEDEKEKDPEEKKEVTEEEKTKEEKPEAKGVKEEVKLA

Compound	IC50 (HepG2)	IC50 (Histone deacetylase 1)	IC50 (Histone deacetylase 4)	IC50 (HCT-116)	IC50 (A549)	Ratio IC50 (Homo sapiens)	IC50 (PC-3)	Activity [7]	IC50 (Histone deacetylase)	Activity (U-937 [1])	Activity (U-937 [2])	Activity (U-937 [3])	Activity (U-937 [4])	Activity (U-937 [5])	Activity (U-937 [6])	Activity (U-937 [8])	Activity (U-937 [9])
Cc1ccc(C(=O)/C=C/c2ccc(/C=C/C(=O)NO)o2)cc1	16 µM	13.2 µM	1.1 µM	0.54 µM	48.6 µM	11.9	16 µM			Active	Active						
O=C(NO)c1ccc(/C=C/c2ccccc2O)o1	54 µM	47.1 µM	74.2 µM	5.1 µM	79.2 µM	0.63	91.3 µM					inactive	Active	Active			
O=C(NO)c1ccc(/C=C/c2ccc(O)cc2)o1	20.9 µM	43.1 µM	57.1 µM	2.73 µM	86.4 µM	0.76	21.8 µM					inactive	Active	Active			
O=C(/C=C/c1ccc(/C=C/C(=O)c2ccc(Cl)cc2Cl)o1)NO	13.5 µM	4.29 µM	8.19 µM	6.73 µM	88.1 µM	0.5	16.2 µM	Active		Active	Active				Active		
O=C(/C=C/c1ccc(/C=C/C(=O)c2ccc3ccccc3c2)o1)NO	9.93 µM	3.77 µM	4.38 µM	2.22 µM	29.4 µM	0.9	15.1 µM	Active	0.63 µM	Active					Active	Active	
O=C(/C=C/c1ccc(/C=C/C(=O)c2ccc(F)cc2)o1)NO	12 µM	15 µM	7.68 µM	2.82 µM		2	40.1 µM	Active		Active					Active	Active	
O=C(CCCCCCC(=O)Nc1ccccc1C(=O)NO)Nc1ccccc1	63.5 µM	0.59 µM	0.55 µM	2.69 µM		1.01	8.17 µM		0.042 µM								
O=C(/C=C/c1ccc(/C=C/C(=O)c2cccc(Cl)c2)o1)NO	54.5 µM	12.6 µM	12.9 µM	1.51 µM	18.9 µM	1	9.6 µM	Active		Active					Active	Active	

Further lines, with some results ahead:

IC50 (HepG2)	IC50 (Histone deacetylase 1)	IC50 (Histone deacetylase 4)	IC50 (HCT-116)	IC50 (A549)	Ratio IC50 (Homo sapiens)	IC50 (PC-3)	Activity [7]	IC50 (Histone deacetylase)	Compound	Activity (U-937 [1])	Activity (U-937 [2])	Activity (U-937 [3])	Activity (U-937 [4])	Activity (U-937 [5])	Activity (U-937 [6])	Activity (U-937 [8])	Activity (U-937 [9])
33.6 µM	29.6 µM	85.6 µM	4.98 µM	63.6 µM	0.34	45.9 µM			O=C(NO)c1ccc(/C=C/c2ccc3c(c2)OCO3)o1								
60.1 µM			27.5 µM			59.1 µM			Nc1ccccc1NC(=O)c1ccc(CNC(=O)OCc2cccnc2)cc1 [ENTINOSTAT]								
6.22 µM	11 µM	4.04 µM	2.06 µM		2.7	36.3 µM	Active		COc1ccc2cc(C(=O)/C=C/c3ccc(/C=C/C(=O)NO)o3)ccc2c1	Active	Active				Active		
37.2 µM	25.3 µM	49.3 µM	3.39 µM	23.6 µM	0.51	39.2 µM			O=C(NO)c1ccc(/C=C/c2cccc(Cl)c2Cl)o1								
48.3 µM	4.72 µM	4.31 µM	4.12 µM	27.1 µM	1.1	24.7 µM	Active		O=C(/C=C/c1ccc(/C=C/C(=O)c2cc(Cl)ccc2Cl)o1)NO						Active	Active	
0.62 µM				13.1 µM		2.73 µM			CC(=O)O[C@H]1C(=O)[C@@]2(C)[C@H]([C@H](OC(=O)c3ccccc3)[C@]3(O)C[C@H](OC(=O)[C@H](O)[C@@H](NC(=O)c4ccccc4)c4ccccc4)C(C)=C1C3(C)C)[C@]1(OC(C)=O)CO[C@@H]1C[C@@H]2O [PACLITAXEL]								
	50.1 µM	42.8 µM			1.17	35.1 µM			COc1cccc(/C=C/c2ccc(C(=O)NO)o2)c1O								
31.7 µM	49.1 µM	50.6 µM		46.3 µM	0.97	3.2 µM			CN(C)c1ccc(/C=C/c2ccc(C(=O)NO)o2)cc1						Active		Active
6.74 µM	15.7 µM	6.03 µM	2.01 µM	98.1 µM	2.6	1.35 µM	Active		O=C(/C=C/c1ccc(/C=C/C(=O)c2ccc(Cl)cc2)o1)NO						Active	Active	
35.9 µM	24.1 µM	4.89 µM	0.49 µM	56.7 µM	4.9	2.27 µM	Active		CC(C)c1ccc(C(=O)/C=C/c2ccc(/C=C/C(=O)NO)o2)cc1						Active	Active	
